ChEMBL document CHEMBL1133105, “Antimalarial, antitrypanosomal, and antileishmanial activities and cytotoxicity of bis(9-amino-6-chloro-2-methoxyacridines): influence of the linker” (J Med Chem, 2000)
pIC50: −log10 of the molar value. One block for each compound: values may come before it.

Assays:
Leishmania infantum [1] = experiment: Percentage of activity against Leishmania infantum 6.25 uM; format: functional
How it was run: (§1)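 Starch-stimulated mouse peritoneal macrophages, 30 000/well, infected after 24 h with spleen-derived L. infantum amastigotes (10:1) together with 2-fold drug dilutions (12.5–1.56 µM). Incubated 7 days at 37 °C, 5% CO2. Wright-stained slides scored microscopically as % reduction of total parasite load or of infected macrophages. Uninfected treated cultures judged microscopically for macrophage toxicity.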

Leishmania infantum [2] = experiment: Percentage of activity against Leishmania infantum at 1.56 uM; format: functional; how it was run: as §1
Leishmania infantum [3] = experiment: In Vitro evaluation for the percentage of activity towards Leishmania infantum at 12.5 uM Concentration; format: functional; how it was run: as §1
Leishmania infantum [4] = experiment: Percentage of activity against Leishmania infantum at 3.13 uM; format: functional; how it was run: as §1
MRC5 [5] = experiment: Cytotoxicity on MRC-5 cells at 12.5 uM; format: functional; conditions: Homo sapiens
How it was run: (§2)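 MRC-5 human diploid embryonic lung cells seeded at 5 000/well, washed after 24 h, then given 2-fold drug dilutions (25, 12.5, 6.25, 3.13 µM) in RPMI + 5% FCS, final DMSO below 0.5%. Incubated 7 days at 37 °C, 5% CO2. MTT colorimetric read-out, scored as % reduction of absorbance at 540 nm versus untreated controls.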

MRC5 [6] = experiment: Cytotoxicity on MRC-5 cells at 25 uM; format: functional; conditions: Homo sapiens; how it was run: as §2
MRC5 [7] = experiment: Cytotoxicity on MRC-5 cells at 3.13 uM; format: functional; conditions: Homo sapiens; how it was run: as §2
MRC5 [8] = experiment: Cytotoxicity on MRC-5 cells at 6.25 uM; format: functional; conditions: Homo sapiens; how it was run: as §2
Plasmodium falciparum = experiment: In vitro sensitivity for Plasmodium falciparum FcB1R; format: functional, organism-based
How it was run: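 Asynchronous P. falciparum cultures in human erythrocytes (0.5% parasitemia, 1% haematocrit) exposed to serially diluted drug for 24 h at 37 °C. [3H]hypoxanthine (0.5 µCi/well) then added for a further 24 h. Uptake compared with drug-free controls on the same plate. IC50 taken from the concentration–response curve, averaged over independent experiments. DMSO ≤0.1%.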

Trypanosoma cruzi [9] = experiment: Percentage of activity against Trypanosoma cruzi at 1.56 uM; format: functional
How it was run: (§3)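 Mouse peritoneal macrophages, 30 000/well, infected after 24 h with about 100 000 T. cruzi trypomastigotes per well plus 2-fold drug dilutions (12.5–1.56 µM). Incubated 4 days at 37 °C, 5% CO2. Methanol-fixed, Giemsa-stained and scored microscopically as % reduction of total parasite load (free trypomastigotes plus intracellular amastigotes) versus untreated controls.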

Trypanosoma cruzi [10] = experiment: Percentage of activity against Trypanosoma cruzi at 12.5 uM; format: functional; how it was run: as §3
Trypanosoma cruzi [11] = experiment: Percentage of activity against Trypanosoma cruzi at 3.13 uM; format: functional; how it was run: as §3
Trypanosoma cruzi [12] = experiment: Percentage of activity against Trypanosoma cruzi at 6.25 uM Concentration; format: functional; how it was run: as §3
Trypanosoma brucei [13] = experiment: Percentage of activity against Trypanosoma brucei at 6.25 uM; format: functional
How it was run: (§4)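 Bloodstream-form T. brucei in HMI-9 medium, 10 000 parasites/well, exposed to 12.5, 6.25, 3.13 and 1.56 µM drug for 4 days. Read-out is % inhibition of parasite multiplication. Macrophage toxicity judged on mouse primary peritoneal macrophages.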

Trypanosoma brucei [14] = experiment: Percentage of activity against Trypanosoma brucei at 12.5 uM; format: functional; how it was run: as §4
Trypanosoma brucei [15] = experiment: Percentage of activity against Trypanosoma brucei at 1.56 uM; format: functional; how it was run: as §4
Trypanosoma brucei [16] = experiment: Percentage of activity against Trypanosoma brucei at 3.13 uM; format: functional; how it was run: as §4
Leishmania infantum [17] = experiment: Percentage of activity against Leishmania infantum at 6.25 uM; Toxic upon mouse primary peritoneal macrophages; format: functional, organism-based; how it was run: as §1
Leishmania infantum [18] = experiment: Percentage of activity against Leishmania infantum at 12.5 uM Concentration; Toxic upon mouse primary peritoneal macrophages; format: functional, organism-based; how it was run: as §1
Trypanosoma cruzi [19] = experiment: Percentage of activity against Trypanosoma cruzi at 12.5 uM; Toxic upon mouse primary peritoneal macrophages; format: functional, organism-based; how it was run: as §3
Trypanosoma cruzi [20] = experiment: In Vitro evaluation for the percentage of activity towards Trypanosoma cruzi at 6.25 uM Concentration; Toxic upon mouse primary peritoneal macrophages; format: functional, organism-based; how it was run: as §3

SMILES: COc1ccc2nc3cc(Cl)ccc3c(NCCCN(CCCNc3c4ccc(Cl)cc4nc4ccc(OC)cc34)C(=O)C(CC(=O)O)NC(=O)OC(C)(C)C)c2c1 (stereo not given)
Antileishmanial activity (% reduction of parasite load) (Leishmania infantum [1]): 0%
Antileishmanial activity (% reduction of parasite load) (Leishmania infantum [2]): 0%
Percent inhibition of Leishmania infantum (Leishmania infantum [3]): 0%
Percent antileishmanial activity (reduction of parasite load) (Leishmania infantum [4]): 0%
cytotoxicity at 12.5 µM (MRC5 [5]): 0%
cytotoxicity at 25 µM (MRC5 [6]): 0%
cytotoxicity at 3.13 µM (MRC5 [7]): 0%
cytotoxicity at 6.25 µM (MRC5 [8]): 0%
pIC50 (Plasmodium falciparum): < 6.30
Parasite load reduction (Trypanosoma cruzi [9]): 0%
T. cruzi parasite load reduction (Trypanosoma cruzi [10]): 80%
Reduction of T. cruzi parasite load (Trypanosoma cruzi [11]): 0%
Reduction of T. cruzi parasite load (Trypanosoma cruzi [12]): 0%
Inhibition of parasite multiplication (Trypanosoma brucei [13]): 100%
Inhibition of parasite multiplication (Trypanosoma brucei [14]): 100%
Percent inhibition of parasite multiplication (Trypanosoma brucei [15]): 100%
Parasite growth inhibition (Trypanosoma brucei [16]): 100%

SMILES: COc1ccc2nc3cc(Cl)ccc3c(NCCCN(CCCNc3c4ccc(Cl)cc4nc4ccc(OC)cc34)C(=O)C(CC(=O)OCC3c4ccccc4-c4ccccc43)NC(=O)OC(C)(C)C)c2c1 (stereo not given)
Antileishmanial activity (% reduction of parasite load) (Leishmania infantum [1]): 0%
Antileishmanial activity (% reduction of parasite load) (Leishmania infantum [2]): 0%
Percent inhibition of Leishmania infantum (Leishmania infantum [3]): 20%
Percent antileishmanial activity (reduction of parasite load) (Leishmania infantum [4]): 0%
cytotoxicity at 12.5 µM (MRC5 [5]): 0%
cytotoxicity at 25 µM (MRC5 [6]): 0%
cytotoxicity at 3.13 µM (MRC5 [7]): 0%
cytotoxicity at 6.25 µM (MRC5 [8]): 0%
pIC50 (Plasmodium falciparum): 6.64
Parasite load reduction (Trypanosoma cruzi [9]): 0%
T. cruzi parasite load reduction (Trypanosoma cruzi [10]): 40%
Reduction of T. cruzi parasite load (Trypanosoma cruzi [11]): 0%
Reduction of T. cruzi parasite load (Trypanosoma cruzi [12]): 0%
Inhibition of parasite multiplication (Trypanosoma brucei [13]): 100%
Inhibition of parasite multiplication (Trypanosoma brucei [14]): 100%
Percent inhibition of parasite multiplication (Trypanosoma brucei [15]): 100%
Parasite growth inhibition (Trypanosoma brucei [16]): 100%

SMILES: COc1ccc2nc3cc(Cl)ccc3c(NCCCN(CCCNc3c4ccc(Cl)cc4nc4ccc(OC)cc34)C(=O)C(COC(C)=O)NC(=O)OC(C)(C)C)c2c1 (stereo not given)
Antileishmanial activity (% reduction of parasite load) (Leishmania infantum [1]): 80%
Antileishmanial activity (% reduction of parasite load) (Leishmania infantum [2]): 0%
Percent inhibition of Leishmania infantum (Leishmania infantum [3]): 90%
Percent antileishmanial activity (reduction of parasite load) (Leishmania infantum [4]): 60%
cytotoxicity at 12.5 µM (MRC5 [5]): 90%
cytotoxicity at 25 µM (MRC5 [6]): 100%
cytotoxicity at 3.13 µM (MRC5 [7]): 20%
cytotoxicity at 6.25 µM (MRC5 [8]): 40%
pIC50 (Plasmodium falciparum): 7.20
Parasite load reduction (Trypanosoma cruzi [9]): 0%
T. cruzi parasite load reduction (Trypanosoma cruzi [10]): 70%
Reduction of T. cruzi parasite load (Trypanosoma cruzi [11]): 0%
Reduction of T. cruzi parasite load (Trypanosoma cruzi [12]): 40%
Inhibition of parasite multiplication (Trypanosoma brucei [13]): 100%
Inhibition of parasite multiplication (Trypanosoma brucei [14]): 100%
Percent inhibition of parasite multiplication (Trypanosoma brucei [15]): 100%
Parasite growth inhibition (Trypanosoma brucei [16]): 100%

SMILES: COc1ccc2nc3cc(Cl)ccc3c(NCCCN(CCCNc3c4ccc(Cl)cc4nc4ccc(OC)cc34)C(=O)C(C)NC(=O)OCC3c4ccccc4-c4ccccc43)c2c1 (stereo not given)
Cytotoxicity (Leishmania infantum [17]): Toxic
Antileishmanial activity (% reduction of parasite load) (Leishmania infantum [2]): 0%
Cytotoxicity (Leishmania infantum [18]): Toxic
Percent antileishmanial activity (reduction of parasite load) (Leishmania infantum [4]): 40%
cytotoxicity at 12.5 µM (MRC5 [5]): 100%
cytotoxicity at 25 µM (MRC5 [6]): 100%
cytotoxicity at 3.13 µM (MRC5 [7]): 100%
cytotoxicity at 6.25 µM (MRC5 [8]): 100%
pIC50 (Plasmodium falciparum): 6.63
Parasite load reduction (Trypanosoma cruzi [9]): 0%
Cytotoxicity (Trypanosoma cruzi [19]): Toxic
Reduction of T. cruzi parasite load (Trypanosoma cruzi [11]): 0%
Cytotoxicity (Trypanosoma cruzi [20]): Toxic
Inhibition of parasite multiplication (Trypanosoma brucei [13]): 100%
Inhibition of parasite multiplication (Trypanosoma brucei [14]): 100%
Percent inhibition of parasite multiplication (Trypanosoma brucei [15]): 100%
Parasite growth inhibition (Trypanosoma brucei [16]): 100%

SMILES: COc1ccc2nc3cc(Cl)ccc3c(NCCCCCCNc3c4ccc(Cl)cc4nc4ccc(OC)cc34)c2c1
Antileishmanial activity (% reduction of parasite load) (Leishmania infantum [1]): 0%
Antileishmanial activity (% reduction of parasite load) (Leishmania infantum [2]): 0%
Percent inhibition of Leishmania infantum (Leishmania infantum [3]): 40%
Percent antileishmanial activity (reduction of parasite load) (Leishmania infantum [4]): 0%
cytotoxicity at 12.5 µM (MRC5 [5]): 90%
cytotoxicity at 25 µM (MRC5 [6]): 100%
cytotoxicity at 3.13 µM (MRC5 [7]): 20%
cytotoxicity at 6.25 µM (MRC5 [8]): 80%
pIC50 (Plasmodium falciparum): 7.80
Parasite load reduction (Trypanosoma cruzi [9]): 0%
T. cruzi parasite load reduction (Trypanosoma cruzi [10]): 70%
Reduction of T. cruzi parasite load (Trypanosoma cruzi [11]): 0%
Reduction of T. cruzi parasite load (Trypanosoma cruzi [12]): 40%
Inhibition of parasite multiplication (Trypanosoma brucei [13]): 100%
Inhibition of parasite multiplication (Trypanosoma brucei [14]): 100%
Percent inhibition of parasite multiplication (Trypanosoma brucei [15]): 90%
Parasite growth inhibition (Trypanosoma brucei [16]): 99%

Second part, led by results:

pIC50 (Plasmodium falciparum): 6.57
SMILES: COc1ccc2nc3cc(Cl)ccc3c(NCCCN(CCCNc3c4ccc(Cl)cc4nc4ccc(OC)cc34)C(=O)CCC(=O)O)c2c1
Antileishmanial activity (% reduction of parasite load) (Leishmania infantum [1]): 0%
Antileishmanial activity (% reduction of parasite load) (Leishmania infantum [2]): 0%
Percent inhibition of Leishmania infantum (Leishmania infantum [3]): 0%
Percent antileishmanial activity (reduction of parasite load) (Leishmania infantum [4]): 0%
cytotoxicity at 12.5 µM (MRC5 [5]): 0%
cytotoxicity at 25 µM (MRC5 [6]): 0%
cytotoxicity at 3.13 µM (MRC5 [7]): 0%
cytotoxicity at 6.25 µM (MRC5 [8]): 0%
Parasite load reduction (Trypanosoma cruzi [9]): 0%
T. cruzi parasite load reduction (Trypanosoma cruzi [10]): 0%
Reduction of T. cruzi parasite load (Trypanosoma cruzi [11]): 0%
Reduction of T. cruzi parasite load (Trypanosoma cruzi [12]): 0%
Inhibition of parasite multiplication (Trypanosoma brucei [13]): 95%
Inhibition of parasite multiplication (Trypanosoma brucei [14]): 100%
Percent inhibition of parasite multiplication (Trypanosoma brucei [15]): 60%
Parasite growth inhibition (Trypanosoma brucei [16]): 80%

pIC50 (Plasmodium falciparum): < 6.30
SMILES: COc1ccc2nc3cc(Cl)ccc3c(NCCCN(CCCNc3c4ccc(Cl)cc4nc4ccc(OC)cc34)C(=O)C(N)CN)c2c1 (stereo not given)
Cytotoxicity (Leishmania infantum [17]): Toxic
Antileishmanial activity (% reduction of parasite load) (Leishmania infantum [2]): 0%
Cytotoxicity (Leishmania infantum [18]): Toxic
Percent antileishmanial activity (reduction of parasite load) (Leishmania infantum [4]): 0%
cytotoxicity at 12.5 µM (MRC5 [5]): 0%
cytotoxicity at 25 µM (MRC5 [6]): 0%
cytotoxicity at 3.13 µM (MRC5 [7]): 0%
cytotoxicity at 6.25 µM (MRC5 [8]): 0%
Parasite load reduction (Trypanosoma cruzi [9]): 0%
Cytotoxicity (Trypanosoma cruzi [19]): Toxic
Reduction of T. cruzi parasite load (Trypanosoma cruzi [11]): 40%
Cytotoxicity (Trypanosoma cruzi [20]): Toxic
Inhibition of parasite multiplication (Trypanosoma brucei [13]): 100%
Percent inhibition of parasite multiplication (Trypanosoma brucei [15]): 99%
Parasite growth inhibition (Trypanosoma brucei [16]): 100%

pIC50 (Plasmodium falciparum): 6.61
SMILES: COc1ccc2nc3cc(Cl)ccc3c(NCCCN(CCCNc3c4ccc(Cl)cc4nc4ccc(OC)cc34)C(=O)C(CO)NC(=O)OC(C)(C)C)c2c1 (stereo not given)
Antileishmanial activity (% reduction of parasite load) (Leishmania infantum [1]): 0%
Antileishmanial activity (% reduction of parasite load) (Leishmania infantum [2]): 0%
Percent inhibition of Leishmania infantum (Leishmania infantum [3]): 40%
Percent antileishmanial activity (reduction of parasite load) (Leishmania infantum [4]): 0%
cytotoxicity at 12.5 µM (MRC5 [5]): 0%
cytotoxicity at 25 µM (MRC5 [6]): 0%
cytotoxicity at 3.13 µM (MRC5 [7]): 0%
cytotoxicity at 6.25 µM (MRC5 [8]): 0%
Parasite load reduction (Trypanosoma cruzi [9]): 0%
T. cruzi parasite load reduction (Trypanosoma cruzi [10]): 80%
Reduction of T. cruzi parasite load (Trypanosoma cruzi [11]): 0%
Reduction of T. cruzi parasite load (Trypanosoma cruzi [12]): 20%
Inhibition of parasite multiplication (Trypanosoma brucei [13]): 100%
Inhibition of parasite multiplication (Trypanosoma brucei [14]): 100%
Percent inhibition of parasite multiplication (Trypanosoma brucei [15]): 100%
Parasite growth inhibition (Trypanosoma brucei [16]): 100%
